Experimental data from ChEMBL document CHEMBL4480410, “Targeting the MKK7-JNK (Mitogen-Activated Protein Kinase Kinase 7-c-Jun N-Terminal Kinase) Pathway with Covalent Inhibitors” (J Med Chem, 2019).
The source made the active and inactive calls. The calls are words filed in the database; no cut-off is given here.

Columns and labels:
[1] = target: Serine/threonine-protein kinase mTOR (Homo sapiens) (UniProt P42345); experiment: Inhibition of mTOR (unknown origin) at 1 uM by proQinase-based assay relative to control
[2] = target: T1, Dual specificity mitogen-activated protein kinase kinase 7 (Mus musculus) (UniProt Q8CE90); experiment: Inhibition of MKK7 in mouse DRG cells assessed as reduction in cJUN phosphorylation at 1 uM after 2 hrs by Western blot analysis; assay type: cell-based
T1 sequence (whole entry): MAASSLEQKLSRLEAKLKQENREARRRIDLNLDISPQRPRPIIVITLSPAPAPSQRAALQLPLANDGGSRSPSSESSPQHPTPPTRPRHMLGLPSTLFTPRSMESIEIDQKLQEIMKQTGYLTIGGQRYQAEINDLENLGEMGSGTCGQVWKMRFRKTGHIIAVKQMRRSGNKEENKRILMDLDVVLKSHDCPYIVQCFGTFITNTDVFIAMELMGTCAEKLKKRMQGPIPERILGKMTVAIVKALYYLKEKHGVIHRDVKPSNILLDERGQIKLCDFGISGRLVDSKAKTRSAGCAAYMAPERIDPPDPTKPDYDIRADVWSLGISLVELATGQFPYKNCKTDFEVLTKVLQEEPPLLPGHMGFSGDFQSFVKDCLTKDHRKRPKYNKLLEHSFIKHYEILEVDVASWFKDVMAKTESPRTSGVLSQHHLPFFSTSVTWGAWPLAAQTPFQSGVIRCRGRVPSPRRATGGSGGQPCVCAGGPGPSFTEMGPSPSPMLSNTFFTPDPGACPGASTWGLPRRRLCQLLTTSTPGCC
Summary of the method: (§1)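 Dissociated DRG neurons plated on laminin for 3 h, medium replaced, compound added for a further 2 h. Neurons lysed in RIPA buffer with phosphatase inhibitors. Western blots probed for phospho-cJun, cJun, phospho-JNK and JNK.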

[3] = Apparent permeability across apical to basolateral side in MDCK2-MDR1 cells at 10 uM after 2 hrs by transwell membrane based assay; assay type: ADME, cell-based, Canis lupus familiaris; settings: dog, MDCK-MDR1
Summary of the method: (§2)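 Compound at 10 µM in HBSS added to apical or basolateral side of MDCKII-MDR1 monolayer, 2 h at 37 °C. Both sides quantified by LC-MS/MS; Papp A–B or B–A from receiver concentration and volume, time, membrane area and initial donor concentration.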

[4] = target: T1, Dual specificity mitogen-activated protein kinase kinase 7 (Mus musculus); experiment: Inhibition of MKK7 in mouse DRG cells assessed as reduction in JNK phosphorylation at 1 uM after 2 hrs by Western blot analysis; assay type: cell-based; summary of the method: as §1
[5] = Protein binding in human plasma at 5 uM after 6 hrs by LC/MS analysis; assay type: ADME, cell-free; settings: read-out: PPB (converted)
Summary of the method: (§3)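 Equilibrium dialysis of plasma with compound at 5 µM, 6 h at 37 °C; final compound concentrations determined by LC/MS to give percent bound.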

[6] = Apparent permeability across basolateral to apical side in human Caco2 cells at 5 uM after 2 hrs by transwell membrane based assay; assay type: ADME, cell-based, Caco-2; settings: Caco-2
Summary of the method: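 10 mM DMSO stock diluted to 5 µM final in HBSS pH 7.4; 2 h at 37 °C, 5% CO2 on Caco-2 monolayers grown 21 days on transwell membranes.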

[7] = Inhibition of N-terminal His-tagged MKK7 beta1 S273D/T275D double mutant (unknown origin) expressed in insect cells using JNK1 K55M mutant as substrate by ADP-Glo assay; set-up: species or system Homo sapiens
Summary of the method: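 ADP-Glo luminescence run per supplier protocol. Kinase: MKK7 beta1 (aa 1-462, TEV-cleavable N-terminal His6 tag, S273D/T275D) expressed in Sf9 insect cells, used at 20 nM. Substrate: JNK1 K55M at 5 µM. Compound dispensed acoustically; read on plate reader.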

[8] = Stability in human plasma assessed as compound remaining at 5 uM after 1 hr by LC/MS analysis; assay type: ADME, cell-free; settings: read-out: Stability
Summary of the method: (§4)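 Compound at 5 µM incubated 1 h at 37 °C in human or mouse plasma; percentage remaining quantified by LC/MS.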

[9] = Stability in mouse plasma assessed as compound remaining at 5 uM after 1 hr by LC/MS analysis; assay type: ADME, cell-free; settings: read-out: Stability; summary of the method: as §4
[10] = Apparent permeability across basolateral to apical side in MDCK2-MDR1 cells at 10 uM after 2 hrs by transwell membrane based assay; assay type: ADME, cell-based, Canis lupus familiaris; settings: dog, MDCK-MDR1; summary of the method: as §2
[11] = Protein binding in mouse plasma at 5 uM after 6 hrs by LC/MS analysis; assay type: ADME, cell-free; settings: read-out: PPB (converted); summary of the method: as §3
[12] = target: T2, Tyrosine-protein kinase ITK/TSK (Homo sapiens) (UniProt Q08881); experiment: Inhibition of ITK (unknown origin) at 1 uM by proQinase-based assay relative to control
T2 sequence (whole entry): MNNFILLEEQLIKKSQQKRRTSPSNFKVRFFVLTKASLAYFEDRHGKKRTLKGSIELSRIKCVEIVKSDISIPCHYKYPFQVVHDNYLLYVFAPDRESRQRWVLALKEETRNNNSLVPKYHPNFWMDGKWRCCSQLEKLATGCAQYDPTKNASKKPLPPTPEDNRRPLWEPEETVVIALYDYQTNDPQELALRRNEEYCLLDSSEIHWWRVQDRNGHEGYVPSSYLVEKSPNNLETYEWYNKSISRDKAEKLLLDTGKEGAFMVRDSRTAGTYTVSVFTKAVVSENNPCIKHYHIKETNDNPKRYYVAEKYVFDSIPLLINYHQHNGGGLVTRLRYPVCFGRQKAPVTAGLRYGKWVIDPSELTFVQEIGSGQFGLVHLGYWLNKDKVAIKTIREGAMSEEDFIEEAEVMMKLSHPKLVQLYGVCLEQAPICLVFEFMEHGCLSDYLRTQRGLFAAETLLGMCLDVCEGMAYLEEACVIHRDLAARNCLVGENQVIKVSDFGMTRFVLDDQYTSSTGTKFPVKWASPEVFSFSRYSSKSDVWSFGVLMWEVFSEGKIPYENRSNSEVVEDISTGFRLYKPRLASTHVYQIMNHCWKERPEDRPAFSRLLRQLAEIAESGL

[13] = target: Tyrosine-protein kinase BTK (Homo sapiens) (UniProt Q06187); experiment: Inhibition of BTK (unknown origin) at 1 uM by proQinase-based assay relative to control
Sequence of Tyrosine-protein kinase BTK (Homo sapiens) (Q06187 whole entry): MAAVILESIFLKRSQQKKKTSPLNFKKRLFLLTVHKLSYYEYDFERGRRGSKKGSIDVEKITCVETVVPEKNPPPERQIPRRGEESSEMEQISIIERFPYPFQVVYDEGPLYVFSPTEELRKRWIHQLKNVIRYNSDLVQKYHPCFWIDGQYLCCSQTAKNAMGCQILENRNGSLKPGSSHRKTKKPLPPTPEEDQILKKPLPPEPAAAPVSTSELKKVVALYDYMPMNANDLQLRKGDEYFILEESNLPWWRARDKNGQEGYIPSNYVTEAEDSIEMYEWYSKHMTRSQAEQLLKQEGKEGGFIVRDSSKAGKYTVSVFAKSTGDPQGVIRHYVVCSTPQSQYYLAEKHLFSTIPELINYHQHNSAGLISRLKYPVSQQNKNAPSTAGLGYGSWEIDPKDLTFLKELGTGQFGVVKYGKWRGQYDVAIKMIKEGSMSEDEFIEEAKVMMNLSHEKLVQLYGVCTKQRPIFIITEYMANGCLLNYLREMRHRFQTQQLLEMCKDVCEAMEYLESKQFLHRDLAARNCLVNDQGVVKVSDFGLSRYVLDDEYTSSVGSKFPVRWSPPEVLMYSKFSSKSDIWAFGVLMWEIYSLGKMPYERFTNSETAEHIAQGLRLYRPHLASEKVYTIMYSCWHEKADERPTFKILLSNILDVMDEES

inhibition [1]: > 50%
inhibition [2]: Active
Papp A→B at 2 h, 10 µM [3]: 9 ×10⁻⁶ cm/s
inhibition [4]: Active
fraction unbound at 6 h, 5 µM [5]: 0.04
Papp B→A at 2 h, 5 µM [6]: 13 ×10⁻⁶ cm/s
remaining at 1 h, 5 µM [8]: > 99%
remaining at 1 h, 5 µM [9]: 70.4%
Papp B→A at 2 h, 10 µM [10]: 4 ×10⁻⁶ cm/s
fraction unbound at 6 h, 5 µM [11]: 0.073
inhibition [12]: > 50%
inhibition [13]: > 50%
SMILES: C=CC(=O)N1CCC[C@@H](n2nc(-c3cn(-c4ccc(C(C)=O)cc4)nn3)c3c(N)ncnc32)C1
IC50 [7]: 10 nM
